Assay outcomes (PubChem BioAssay)
Shown are actives, neighbours in structure and some others; about 3.3% of the full set was active somewhere.
ROMK mod – modulators of human ROMK potassium channel; B-score at 10 µM; Tet-inducible ROMK, thallium flux fluorescence; actives lie on both sides; 130,000 tested, 2% active;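 active = signal ratio slope over the read window, or its plate-corrected B-score, at least 3 SD from the plate mean, either direction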;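 also: B-score of the F/F0 ratio slope over 7 to 12 s after thallium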
ABCG2 inh – blocks JC-1 efflux by human ABCG2 transporter. inhibition, % at 6.6 µM. Q9UNQ0. IgMXP3 cells, flow cytometry. 190,000 tested, 0.1% active;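 active = inhibition above 80%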;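 also: 0% = DMSO and 100% = nicardipine control wells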
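Test system: IgMXP3 cells (ABCG2) mixed with DDAO far-red-labelled CCRF-Adr cells (ABCB1). Reagent: JC-1 transporter substrate. Compound dosing: single test compound dose, 6.6 µM final. Times: 10 min compound exposure, 25 °C. Detection: flow cytometry of retained JC-1 fluorescence. Read-out basis: efflux inhibition in percent versus controls. Controls: nicardipine and DMSO wells.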
PMI act – activators of human phosphomannose isomerase; 190,000 tested, 0.005% active; activation factor at 20 µM; purified human PMI, coupled resazurin fluorescence, 20 min; hits give high values; 1 = vehicle control, 0 substrate-free wells; AID 1214; P34949;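 active = activation factor of 2 or more at 20 µM, relative to plate controls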
KCC2 mod – KCC2 (human) Cl- transport modulation. KCC2 cells, thallium flux FluoZin-2 fluorescence. B-score of Tl+ flux slope (higher = more flux/activation; lower = inhibition) at 10 µM. 190,000 tested, 2.2% active;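 active = thallium flux slope and its plate-corrected score both differing from the plate sample mean at a set confidence after two filtering rounds, in either direction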;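 also: slope of fluorescence scaled to starting intensity during 10 to 20 s after thallium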
Target sequence (Q9H2X9 whole entry, looked up): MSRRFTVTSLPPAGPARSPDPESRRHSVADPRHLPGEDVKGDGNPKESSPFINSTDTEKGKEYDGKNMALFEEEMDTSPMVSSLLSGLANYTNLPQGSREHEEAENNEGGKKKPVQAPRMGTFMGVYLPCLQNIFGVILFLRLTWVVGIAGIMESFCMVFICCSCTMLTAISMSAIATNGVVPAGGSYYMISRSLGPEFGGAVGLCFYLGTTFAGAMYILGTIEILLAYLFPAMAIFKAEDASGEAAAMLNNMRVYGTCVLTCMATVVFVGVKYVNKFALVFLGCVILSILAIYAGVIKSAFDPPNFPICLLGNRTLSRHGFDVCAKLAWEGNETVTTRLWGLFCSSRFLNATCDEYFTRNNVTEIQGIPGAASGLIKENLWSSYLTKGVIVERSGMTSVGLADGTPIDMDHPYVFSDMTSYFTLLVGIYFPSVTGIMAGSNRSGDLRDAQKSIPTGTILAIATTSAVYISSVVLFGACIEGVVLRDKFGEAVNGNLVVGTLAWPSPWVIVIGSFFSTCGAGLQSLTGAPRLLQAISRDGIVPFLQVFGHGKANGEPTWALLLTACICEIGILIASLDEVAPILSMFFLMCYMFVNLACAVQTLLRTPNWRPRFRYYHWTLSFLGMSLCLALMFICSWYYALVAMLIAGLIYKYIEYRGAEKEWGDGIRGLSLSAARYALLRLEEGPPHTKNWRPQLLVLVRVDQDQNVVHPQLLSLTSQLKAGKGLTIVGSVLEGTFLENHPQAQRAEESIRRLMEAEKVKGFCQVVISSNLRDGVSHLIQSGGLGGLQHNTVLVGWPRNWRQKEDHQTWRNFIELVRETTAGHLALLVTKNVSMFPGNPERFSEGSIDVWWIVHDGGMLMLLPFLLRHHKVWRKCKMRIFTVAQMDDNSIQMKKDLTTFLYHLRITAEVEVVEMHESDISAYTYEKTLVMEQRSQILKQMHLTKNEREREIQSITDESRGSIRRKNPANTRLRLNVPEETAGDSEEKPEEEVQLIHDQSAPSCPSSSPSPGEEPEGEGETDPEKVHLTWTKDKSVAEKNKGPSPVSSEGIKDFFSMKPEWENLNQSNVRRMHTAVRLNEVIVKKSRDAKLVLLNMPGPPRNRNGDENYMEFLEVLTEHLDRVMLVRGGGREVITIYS
PMI act satM6P – activators of human phosphomannose isomerase at near-saturating mannose 6-phosphate; coupled PMI enzyme assay, resazurin fluorescence, 20 min; hits give high values; 1 = untreated enzyme, 0 = substrate-free blank; activation factor at 20 µM; 190,000 tested, 0.34% active; AID 1216;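 active = activation factor of 2 or more at 20 µM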
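Material: human phosphomannose isomerase with PGI, G6PDH, diaphorase coupling enzymes / Reagent: Man-6-P substrate 1.0 mM / Dosing: single compound dose of 20 µM, 1% DMSO final / Incubation: enzyme reaction with compound 20 min at room temperature / Signal: resorufin fluorescence (Ex 544/Em 590 nm) from resazurin via diaphorase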
ABCB1 inh – blocks JC-1 efflux by human ABCB1 transporter | P08183 | CCRF-Adr cells, flow cytometry | inhibition, % at 6.6 µM | 190,000 tested, 0.067% active | AID 1326; in the data active = inhibition above about 40%;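 also: 0% = vehicle and 100% = reference inhibitor; higher value means more JC-1 retained so stronger ABCB1 efflux block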
KCC2 secondary – KCC2 (human) modulation, secondary assay | shares compounds with KCC2 mod | HEK293-KCC2, thallium flux, FluoZin2 fluorescence; hits give high values | normalised thallium flux (F/F0 slope) at 10 µM | 3,700 tested, 15% active;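 active = thallium flux slope above the same plate's solvent-only control mean plus 3 SD; inconclusive = the two replicate wells disagree; inactive = no significant difference from solvent-only control wells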
KCC2 bumet counter – thallium flux persisting under bumetanide in KCC2 cells, counter-screen secondary assay; 3,700 tested, 49% active; shares compounds with KCC2 mod; normalized thallium flux at 10 µM; AID 1714; HEK293-KCC2 + bumetanide/ouabain, thallium flux FluoZin2; hits give high values;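 active = thallium entry rate above the same plate's blocked-transporter control wells by more than 3 SD; inconclusive = the two repeat wells disagree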;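 also: raw slope of fluorescence over initial fluorescence between 10 and 20 s after thallium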
KCC2 sec2 – KCC2 (human) modulation, second secondary assay. normalized thallium flux at 10 µM. shares compounds with KCC2 mod. 3,700 tested, 23% active. HEK293-KCC2, thallium flux FluoZin2 fluorescence; actives lie on both sides; F/F0 rise rate, 10–20 s post-thallium. AID 1715;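 active = thallium flux slope more than 3 SD above or below the plate's solvent-only control mean, mostly below; inconclusive = the two repeat wells disagreed; inactive = no significant shift from solvent-only controls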;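 also: raw slope with 0.1% DMSO as baseline and bumetanide as block control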
HEK counter1 – parental HEK flux effect, counter-screen | AID 1716 | shares compounds with KCC2 mod | thallium flux rate (normalised fluorescence) at 10 µM | 3,700 tested, 46% active | HEK293 parental cells, thallium flux FluoZin2, ouabain; baseline-ratio fluorescence slope, 10–20 s after thallium;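 active = thallium flux rate significantly above the same plate's solvent-only control wells, beyond their mean plus 3 SD; inconclusive = the two replicate wells gave conflicting results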
KCC2 retest ouab – confirmation of human KCC2 modulators with ouabain | raw Tl+ flux slope (below DMSO = inhibition, above = activation) at 10 µM | shares compounds with KCC2 mod | AID 1717 | HEK293-KCC2, thallium flux FluoZin2 fluorescence; bidirectional: low = inhibitor, high = activator | 3,700 tested, 48% active;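 active = thallium flux slope beyond 3 SD from same-plate DMSO control mean in most replicates, usually higher, sometimes lower; inconclusive = repeat tests gave conflicting results; inactive = no significant difference from controls in most replicates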;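 also: slope of initial-normalized fluorescence between seconds 10 and 20 after thallium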
HEK counter2 – parental HEK flux effect, counter-screen 2 | shares compounds with KCC2 mod | AID 1718 | HEK293 parental, thallium flux FluoZin-2 fluorescence slope | 3,700 tested, 33% active | thallium flux slope at 10 µM;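 active = thallium flux slope above the same plate's solvent-control mean plus 3 SD in both duplicate wells; inconclusive = duplicate wells that disagreed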;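 also: run without ouabain in cells lacking the KCC2 cotransporter; slope of fluorescence scaled to its starting value between 10 and 20 s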
An asterisk follows results filed as active; ? = inconclusive; / = no result given.

SMILES | ROMK mod | ABCG2 inh | PMI act | KCC2 mod | PMI act satM6P | ABCB1 inh | KCC2 secondary | KCC2 bumet counter | KCC2 sec2 | HEK counter1 | KCC2 retest ouab | HEK counter2
O=C(CSc1nnc(-c2ccc(S(=O)(=O)N3CCCC3)cc2)o1)NCc1ccco1 | / | 2 | 1 | 1.1 | 0.9 | 0 | / | / | / | / | / | /
C=CCc1cccc(/C=N/NC(=O)CCC(=O)Nc2ccc(C)cc2)c1O | -0.14 | 3 | 1.1 | -1.2 | 1.3 | 0 | / | / | / | / | / | /
CCn1c(-c2ccc(C(C)(C)C)cc2)n[nH]c1=S | 0.032 | 0 | 0.9 | 6.8* | 0.8 | 0 | ? | 0.03* | 0.036 | ? | 0.032* | ?
COP1(=O)C=C[C@H](N(Cc2ccccc2)S(=O)(=O)c2ccccc2[N+](=O)[O-])[C@@H](C)O1 (some centres undefined) | / | / | / | -0.56 | / | / | / | / | / | / | / | /
COc1ccc(-n2c(Cc3cccn3C)nnc2SCC(=O)Nc2ccc(F)cc2)cc1 | / | 4 | 0.9 | -3.1* | 1 | 1 | 0.0089 | 0.005 | 0.036 | 0.0072 | 0.019 | 0.011
Cc1ccc(/C=N/n2c(C3CCCCC3)n[nH]c2=S)s1 | 1.1 | -5 | 1 | 7.3* | 1 | -1 | 0.011 | 0.022* | 0.033 | 0.011* | 0.027 | ?
Cc1ccc(C)c(S(=O)(=O)NC(C)C(=O)Nc2ccc(-c3nc4ccccc4s3)cc2)c1 (centres undefined) | -0.068 | 0 | 1 | 4.8* | 1 | 0 | 0.017 | 0.0059* | 0.03 | ? | 0.017 | 0.011
COc1cccc(CN2CCC(N(CCc3ccccc3)Cc3ccccc3)CC2)c1OC | -0.61 | -3 | 1 | -0.25 | 1 | 8 | / | / | / | / | / | /
Cn1nc(C(=O)Nc2ccc3c(c2)OCCO3)cc1C(=O)O | 0.29 | 2 | 0.9 | -1 | 0.9 | 0 | / | / | / | / | / | /
CCc1ccc(/C=N\NC(=O)c2ccc(Br)o2)s1 | -0.00048 | 11 | 1 | 6* | 1 | 1 | 0.0094 | 0.022* | 0.031 | 0.021* | 0.023 | 0.012*
COc1cc(C(=O)NCCC(=O)NC2CCCCCCC2)cc(OC)c1OC | / | 4 | 1 | 0.74 | 1 | 1 | / | / | / | / | / | /
CC(=O)c1ccc(O)c(CSC2=NCCS2)c1 | 0.28 | 3 | 1 | 0.063 | 1 | 0 | / | / | / | / | / | /
Cc1ccc(C)c2sc(NC(=O)c3nc4ccccc4s3)nc12 | 1.8 | 19 | 1.1 | 60* | 1.1 | 2 | 0.014* | 0.033* | 0.035 | 0.059* | 0.036* | 0.015*
O=C(NNc1nc(-c2ccccc2)cs1)c1cccs1 | -0.051 | / | / | -3.8* | / | / | 0.0092 | 0.0072 | 0.026* | 0.0042 | 0.015* | 0.011
CCn1cc(C(=O)Nc2cc3c(cc2NC(C)=O)OCCO3)c(=O)c2ccc(C)nc21 | / | / | / | -0.028 | / | / | / | / | / | / | / | /
Cc1occc1-c1nnc(SCC(=O)c2ccc(F)cc2)n1Cc1ccco1 | / | 18 | 1.1 | -3* | 1.2 | 1 | 0.0058 | ? | 0.023* | 0.0055* | 0.011* | 0.0093
O=S(=O)(NCCc1ccccc1F)c1cccc(S(=O)(=O)N2CCOCC2)c1 | / | 5 | 0.9 | / | 0.9 | 1 | 0.0061 | 0.0054 | 0.026* | 0.0072 | ? | 0.01
CCC(c1nnnn1Cc1cccs1)N1CCN(c2nc3ccccc3s2)CC1 (centres undefined) | / | 23 | 1 | -4* | 0.9 | 5 | 0.0069 | 0.0041 | ? | 0.0063* | 0.014* | 0.011
COC(=O)c1ccccc1-c1ccc(C=O)o1 | 0.83 | -1 | 1 | 0.73 | 1 | 0 | / | / | / | / | / | /
S=c1[nH]nc(C2(c3ccccc3)CCCC2)o1 | / | / | / | -3.1* | / | / | 0.0093 | 0.0067 | 0.023* | 0.0068 | 0.018* | 0.0094
CC(C)OC(=O)CSc1nnc(-c2cnccn2)n1Cc1ccco1 | 0.2 | 0 | 1 | -0.2 | 1 | 0 | / | / | / | / | / | /
O=c1c2cc(Cl)ccc2nc(-c2ccccc2)n1O | 2.6 | 0 | 1.3 | 50* | 1.3 | 0 | 0.032* | 0.073* | 0.033 | 0.034* | 0.052* | 0.018*
Cc1ccc(N(CC(=O)NCCSCc2ccco2)S(=O)(=O)c2ccc(F)cc2)cc1 | 0.82 | 8 | 0.8 | -1.8 | 0.8 | 2 | / | / | / | / | / | /
Cc1cc2cc(C(c3nnnn3C(C)(C)C)N(Cc3ccco3)CC3CCCO3)c(=O)[nH]c2cc1C (centres undefined) | / | 3 | 1 | -0.018 | 0.9 | 2 | / | / | / | / | / | /
C=CCn1c(-c2cc3cccc(OC)c3o2)n[nH]c1=S | -0.4 | -2 | 1.1 | 3.7* | 1.1 | -1 | 0.0051 | 0.014* | 0.032 | 0.013* | ? | 0.016*
SMILES | ROMK mod | ABCG2 inh | PMI act | KCC2 mod | PMI act satM6P | ABCB1 inh | KCC2 secondary | KCC2 bumet counter | KCC2 sec2 | HEK counter1 | KCC2 retest ouab | HEK counter2
CCCCC1=NN2CCS(=O)(=O)N=C2S1 | 0.097 | -1 | 1 | 0.013 | 1 | 0 | / | / | / | / | / | /
Cc1cccn2c(=O)c(C=O)c(NCc3ccccc3)nc12 | / | / | / | 0.57 | / | / | / | / | / | / | / | /
NC(=S)N=Nc1c(O)n(CCCl)c2ccc(Cl)cc12 | 0.92 | 6 | 1 | 16* | 1 | 0 | 0.0075 | 0.041* | ? | 0.036* | 0.047* | 0.024*
Cc1cc(C)nc(N2CCCC(C(=O)NC(C)CCc3ccco3)C2)n1 (centres undefined) | -0.53 | 3 | 0.9 | / | 0.9 | 1 | 0.0075 | 0.005 | 0.033 | 0.0066 | 0.018 | 0.01
Cc1nc2ccccc2c2c1C(=O)N(c1ccc(C(=O)O)cc1)C2=O | 0.21 | 3 | 1.1 | 1 | 0.9 | 1 | / | / | / | / | / | /
CCOC(=O)NC(=O)CSc1ccc(C)cc1C | -0.86 | 3 | 1.1 | 2.9* | 1 | 2 | 0.0093 | 0.0063 | 0.033 | ? | 0.017 | 0.011
COc1ccc(NC(=S)NNC(=O)c2ccccc2OC(F)F)cc1 | 0.83 | 0 | 1.1 | 0.04 | 1.1 | 0 | / | / | / | / | / | /
CCOC(=O)c1c(O)c2c([nH]c1=O)CCCC2 | 0.64 | 1 | 1 | / | 1 | 1 | / | / | / | / | / | /
O=P(CCN1CCCCC1)(c1ccccc1)c1ccccc1 | 1.4 | 3 | 1.1 | -17* | 1 | 1 | 0.0066 | 0.005 | 0.028 | 0.0078 | 0.018 | 0.012
